Results published in ChEMBL document CHEMBL1123251, “N-(cyanomethyl)- and N-(2-methoxy-1-cyanoethyl)anthracyclines and related carboxyl derivatives” (J Med Chem, 1986).

What was measured:
P388 [1] = assay: Compound was evaluated for the antitumor efficacy at optimal dose 3.1 mg/kg against leukemia P388 in mice on day 1,; format: functional, Mus musculus
P388/S [2] = assay: (§1) Compound was evaluated for the growth inhibition of P388/s cells.; format: functional, cell-based; settings: Mus musculus
Outline: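 Cultured P388 cells were exposed to drug for 48 h and the IC50 for growth inhibition determined.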

[3] = Compound was evaluated for the change in Tm of isolated helical DNA in solution.; format: ADME
Outline: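 Thermal denaturation of calf thymus DNA (5.2×10⁻⁵ M, P) with drug at 5.2×10⁻⁶ M in 0.01 M phosphate buffer pH 7, 10⁻⁵ M EDTA, 5% Me2SO. ΔTm = Tm(DNA–drug complex) − Tm(DNA).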

L1210 [4] = assay: Compound was evaluated for the 50% inhibition of the incorporation of [3H]- thymidine in the DNA (inhibition of synthesis in leukemia L1210 cells); format: functional; settings: Mus musculus, read-out: ED50 (the source's name)
[5] = Partition coefficient in octanol-phosphate buffer at pH 7.4
[6] = Percent recovery of compound at pH 2; format: ADME
Outline: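 Drug stocks in CH3CN or EtOH were diluted 1:1 with phosphate buffer (pH 7), citrate buffer (pH 4) or 0.1 N HCl–KCl (pH 2). Solutions were held at 23 °C for 22 h, then aliquots were analysed by reversed-phase C18 HPLC eluted with 0.1 N NaH2PO4–CH3CN. Percent of drug recovered was reported.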

L1210 [7] = assay: Compound was evaluated for the 50% inhibition of the incorporation of [3H]uridine in the RNA (inhibition of synthesis in leukemia L1210 cells); settings: Mus musculus, read-out: ED50 (the source's name)
[8] = Percent recovery of compound at pH 7; format: ADME
Outline: (§2)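 Drug stock in CH₃CN or EtOH was diluted 1:1 with citrate buffer (pH 4) or phosphate buffer (pH 7) and held at 23 °C for 22 h. Remaining drug was measured by reversed-phase C18 (5 μm) HPLC, eluting with 0.1 N NaH₂PO₄–CH₃CN (70:30 or 66:34, depending on compound). Result is reported as % recovery.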

[9] = Percent recovery of compound at pH 4; format: ADME; outline: as §2
P388 [10] = assay: Compound was evaluated for the antitumor efficacy at optimal dose 8.0 mg/kg against leukemia P388 in mice on day q4d 5, 9, 13.,; format: functional, Mus musculus
P388/ADR = assay: Compound was evaluated for the growth inhibition of P388/ADR cells.; format: functional, cell-based; settings: Mus musculus
Outline: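 P388/ADR, a P388 subline selected for anthracycline resistance, grown in culture and exposed to drug for 48 h. IC50 (μM) was taken for growth inhibition. Resistance index = IC50 in P388/ADR ÷ IC50 in parent P388/S cells.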

P388 [11] = assay: Compound was evaluated for the antitumor efficacy at optimal dose 0.012 mg/kg against leukemia P388 in mice on day 1,; format: functional, Mus musculus
P388 [12] = assay: Compound was evaluated for the antitumor efficacy at optimal dose 7.5 mg/kg against leukemia P388 in mice on day 1,; format: functional, Mus musculus
P388/S [13] = assay: as §1; format: functional, cell-based; settings: Mus musculus; remark: listed apart in the source
Outline: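 Growth inhibition of P388/S cells (the standard screening P388 line) in culture after 48-h drug exposure; IC50 reported in μM.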

| Structure (SMILES) | T/C (P388 [1]) [%] | IC50 (P388/S [2]) [nM] | Change in Tm [3] | EC50 (L1210 [4]) [nM] | logD [5] | Recovery [6] [%] | EC50 (L1210 [7]) [nM] | Recovery [8] [%] | Recovery [9] [%] | T/C (P388 [10]) [%] | IC50 (P388/ADR) [nM] | T/C (P388 [11]) [%] | T/C (P388 [12]) [%] | IC50 (P388/S [13]) [nM] |
| --- | --- | --- | --- | --- | --- | --- | --- | --- | --- | --- | --- | --- | --- | --- |
| COc1cccc2c1C(=O)c1c(O)c3c(c(O)c1C2=O)C[C@@](O)(C(=O)CO)C[C@@H]3OC1CC(NCC#N)C(O)C(C)O1 (stereo not given in full) | 184 | 28 | 13.9 | 1200 | 1.2 | 92 | 290 | 82 | 86 | 148 |  |  |  |  |
| COc1cccc2c1C(=O)c1c(O)c3c(c(O)c1C2=O)C[C@@](O)(C(=O)CO)C[C@@H]3OC1CC(N2CCOCC2C#N)C(O)C(C)O1 (stereo not given in full) |  |  | 8.7 | 3 |  | 10 | 0.53 | 74 | 54 |  | 0.3 | 262 |  |  |
| CCOC(=O)CCCNC1CC(O[C@H]2C[C@](O)(C(C)=O)Cc3c(O)c4c(c(O)c32)C(=O)c2c(OC)cccc2C4=O)OC(C)C1O (stereo not given in full) |  |  | 8.4 | 1300 | 2.04 |  | 370 |  |  |  |  |  |  |  |
| COc1cccc2c1C(=O)c1c(O)c3c(c(O)c1C2=O)C[C@@](O)(C(C)=O)C[C@@H]3OC1CC(N(CC#N)CC(=O)[O-])C(O)C(C)O1.[Na+] (stereo not given in full) |  |  | 2.2 | 14000 | 0.03 |  | 5300 |  |  |  |  |  |  |  |
| COc1cccc2c1C(=O)c1c(O)c3c(c(O)c1C2=O)C[C@@](O)(C(=O)CO)C[C@@H]3O[C@H]1C[C@H](N)[C@H](O)[C@H](C)O1 [DOXORUBICIN] |  |  | 12.8 | 1600 |  |  | 580 |  |  | 160 | 8200 |  | 252 | 68 |
| COc1cccc2c1C(=O)c1c(O)c3c(c(O)c1C2=O)C[C@@](O)(C(C)=O)C[C@@H]3OC1CC(NCC(=O)O)C(O)C(C)O1 (stereo not given in full) |  |  | 2.2 | > 100000 | 0.43 |  | 100000 |  |  |  |  |  |  |  |
| COc1cccc2c1C(=O)c1c(O)c3c(c(O)c1C2=O)C[C@@](O)(C(C)=O)C[C@@H]3O[C@H]1C[C@H](N)[C@H](O)[C@H](C)O1 [DAUNORUBICIN] |  |  | 10.5 | 660 |  |  | 330 |  |  |  |  |  |  |  |
| COCC(C#N)NC1CC(O[C@H]2C[C@](O)(C(=O)CO)Cc3c(O)c4c(c(O)c32)C(=O)c2c(OC)cccc2C4=O)OC(C)C1O (stereo not given in full) |  | 37 | 12.5 | 800 | 0.92 | 58 | 400 | 28 | 29 |  |  |  |  |  |
| CCOC(=O)CN(CC#N)C1CC(O[C@H]2C[C@](O)(C(C)=O)Cc3c(O)c4c(c(O)c32)C(=O)c2c(OC)cccc2C4=O)OC(C)C1O (stereo not given in full) |  |  |  | 7000 |  |  | 3500 |  |  |  |  |  |  |  |
| CCOC(=O)CNC1CC(O[C@H]2C[C@](O)(C(C)=O)Cc3c(O)c4c(c(O)c32)C(=O)c2c(OC)cccc2C4=O)OC(C)C1O (stereo not given in full) |  |  | 0 | 13000 |  |  | 11000 |  |  |  |  |  |  |  |
| COCC(C#N)NC1CC(O[C@H]2C[C@](O)(C(C)=O)Cc3c(O)c4c(c(O)c32)C(=O)c2c(OC)cccc2C4=O)OC(C)C1O (stereo not given in full) |  |  | 9.4 | 510 | 2.64 |  | 510 |  |  |  |  |  |  |  |
| COc1cccc2c1C(=O)c1c(O)c3c(c(O)c1C2=O)C[C@@](O)(C(C)=O)C[C@@H]3OC1CC(NCC(N)=O)C(O)C(C)O1 (stereo not given in full) |  |  | 3.5 | 7500 | 1.65 |  | 1700 |  |  |  |  |  |  |  |
| COc1cccc2c1C(=O)c1c(O)c3c(c(O)c1C2=O)C[C@@](O)(C(C)=O)C[C@@H]3OC1CC(NCC#N)C(O)C(C)O1 (stereo not given in full) |  |  | 11.7 | 1800 | 2.28 |  | 820 |  |  |  |  |  |  |  |
